{
  "source": "paper PMC7867784",
  "about": "(Translational Lung Cancer Research, 2021)",
  "key": {"[1]": {"test": "ALL-RET pharmacokinetic analysis", "assay_type": "in vivo, human", "conditions": "for free fraction of Cmin in a steady state: 450 mg BID; for AUC / Cmax / concentration at 10 h / Tmax: human, plasma, oral; for concentration at 10 h: Cmin (plasma concentration at 10 h after administration), mean ± SD [min–max]; for Tmax: median [min–max]"}, "[2]": {"test_system": "RET-fusion positive NSCLC cells", "conditions": "cited from earlier work"}, "RET-rearranged NSCLC [3]": {"test_system": "RET-rearranged NSCLC", "test": "ALL-RET phase 1/2 trial: antitumor efficacy", "assay_type": "in vivo, human", "procedure,_shortened": "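Patients with RET-rearranged NSCLC confirmed by at least 2 of 3 methods (multiplex RT-PCR, break-apart FISH, targeted NGS), previously treated with ≥1 chemotherapy regimen, ECOG PS 0–2, with measurable lesions. The test compound was given BID in 21-day cycles until respite, dose reduction or discontinuation criteria were met. Response was assessed by RECIST v1.1 on central review. DCR was defined as CR+PR+SD lasting at least 8 weeks.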"}, "RET-rearranged NSCLC [4]": {"test_system": "RET-rearranged NSCLC", "conditions": "600 mg BID, non-Japanese RET rearrangement NSCLC, out of 8 patients; cited from earlier work"}, "[5]": {"conditions": "cited from earlier work; for Cmax: AF-002JG study; for AUC0-10: global study"}, "[6]": {"conditions": "450 mg, Day 15, 450 mg BID, N=5"}, "[7]": {"conditions": "600 mg, Day 15, 600 mg BID, N=3"}, "[8]": {"conditions": "450 mg BID, 25 RET-TKI-naïve patients"}, "[9]": {"conditions": "450 mg BID, RET-TKI-naïve (n=25)"}, "[10]": {"conditions": "450 mg BID, of 25 RET-TKI-naïve patients"}},
  "note": "“And” between values parts separate entries of the source, which are not always exact repeats. Equal values may be shown once. Read-outs that look alike come from different tables or passages of the source.",
  "data": [
    {"smiles": "CCc1cc2c(cc1N1CCC(N3CCOCC3)CC1)C(C)(C)c1[nH]c3cc(C#N)ccc3c1C2=O", "note": "[alectinib]", "values": [
      {"measurement": "free fraction of Cmin in a steady state", "setting": "[1]", "value": "< 4.8", "unit": "ng/mL"},
      {"measurement": "free fraction of Cmin in a steady state", "setting": "[1]; equivalent of ng/mL value", "value": "< 10", "unit": "nmol/L"},
      {"measurement": "AUC", "setting": "[1]; 450 mg", "value": 4820, "unit": "ng·h/mL"},
      {"measurement": "Cmax", "setting": "[1]; 450 mg", "value": "576 ± 215", "unit": "ng/mL"},
      {"measurement": "concentration at 10 h", "setting": "[1]; 450 mg, Day 1, 450 mg, N=6", "value": 118, "unit": "ng/mL"},
      {"measurement": "concentration at 10 h", "setting": "[1]; [6]", "value": 483, "unit": "ng/mL"},
      {"measurement": "Tmax", "setting": "[1]; 450 mg, Day 1, 450 mg, N=6", "value": 5.91, "unit": "h"},
      {"measurement": "Tmax", "setting": "[1]; [6]", "value": 7.97, "unit": "h"},
      {"measurement": "AUC", "setting": "[1]; 600 mg", "value": 8600, "unit": "ng·h/mL"},
      {"measurement": "Cmax", "setting": "[1]; 600 mg", "value": 1050, "unit": "ng/mL"},
      {"measurement": "concentration at 10 h", "setting": "[1]; 600 mg, Day 1, 600 mg, N=6", "value": 278, "unit": "ng/mL"},
      {"measurement": "concentration at 10 h", "setting": "[1]; [7]", "value": 911, "unit": "ng/mL"},
      {"measurement": "Tmax", "setting": "[1]; 600 mg, Day 1, 600 mg, N=6", "value": 7.01, "unit": "h"},
      {"measurement": "Tmax", "setting": "[1]; [7]", "value": 5.77, "unit": "h"},
      {"measurement": "growth of RET-rearranged tumor cells", "setting": "[2]; in vitro and in vivo, pre-clinical studies", "value": "inhibit the growth"},
      {"measurement": "IC50", "setting": "[2]; read-out: IC50 in RET-fusion positive NSCLC cells", "value": "< 300", "unit": "nM"},
      {"measurement": "patients who could continue treatment for more than 1 year", "setting": "RET-rearranged NSCLC [3]; 450 mg BID", "value": 5},
      {"measurement": "DCR (disease control rate, at 8 weeks)", "setting": "RET-rearranged NSCLC [3]; [8]", "value": 52, "unit": "%"},
      {"measurement": "patients with disease stabilization for more than 1 year", "setting": "RET-rearranged NSCLC [3]; [8]", "value": 5},
      {"measurement": "patients with disease stabilization for more than 1 year, percent", "setting": "RET-rearranged NSCLC [3]; [8]", "value": 20, "unit": "%"},
      {"measurement": "ORR (objective/overall response rate)", "setting": "RET-rearranged NSCLC [3]; 450 mg BID, 25 RET-TKI-naïve patients, central review", "value": 4, "unit": "%"},
      {"measurement": "median PFS", "setting": "RET-rearranged NSCLC [3]; 450 mg BID, 25 RET-TKI-naïve patients, 95% CI 2.0–5.4", "value": 3.4, "unit": "months"},
      {"measurement": "median OS", "setting": "RET-rearranged NSCLC [3]; 450 mg BID, 25 RET-TKI-naïve patients, 95% CI 5.4–NE", "value": "19.0 months and 19 months"},
      {"measurement": "Best overall response NE (not evaluated), %", "setting": "RET-rearranged NSCLC [3]; [9]", "value": 8, "unit": "%"},
      {"measurement": "Best overall response PD, %", "setting": "RET-rearranged NSCLC [3]; [9]", "value": 40, "unit": "%"},
      {"measurement": "Best overall response PR, %", "setting": "RET-rearranged NSCLC [3]; [9]", "value": 4, "unit": "%"},
      {"measurement": "Best overall response SD, %", "setting": "RET-rearranged NSCLC [3]; [9]", "value": 48, "unit": "%"},
      {"measurement": "patients with disease control at 8 weeks", "setting": "RET-rearranged NSCLC [3]; [10]", "value": 13},
      {"measurement": "patients with objective response", "setting": "RET-rearranged NSCLC [3]; [10]", "value": 1},
      {"measurement": "treatment duration of the patient who showed PR", "setting": "RET-rearranged NSCLC [3]; one patient with KIF5B-RET, phase 2, 450 mg BID", "value": "~2", "unit": "years"},
      {"measurement": "activity against RET-rearranged NSCLC (conclusion)", "setting": "RET-rearranged NSCLC [3]; phase 1/2, Japanese patients", "value": "limited activity"},
      {"measurement": "patients with PR", "setting": "RET-rearranged NSCLC [4]", "value": 4},
      {"measurement": "Cmax", "setting": "[5]; 460 mg BID", "value": "618 ± 165", "unit": "ng/mL"},
      {"measurement": "AUC0-10", "setting": "[5]; 460 mg BID", "value": "4,980±1,340 ng·h/mL"},
      {"measurement": "Cmax", "setting": "[5]; 600 mg BID", "value": "676 ± 186", "unit": "ng/mL"},
      {"measurement": "AUC0-10", "setting": "[5]; 600 mg BID", "value": "5,400±1,400 ng·h/mL"}
    ]}
  ]
}
